# Measured values as given in ChEMBL document CHEMBL2203215, “Discovery of 6-[4-(6-nitroxyhexanoyl)piperazin-1-yl)]-9H-purine, as pharmacological post-conditioning agent” (Bioorg Med Chem, 2012).
# The source made the active and inactive calls. No cut-off for these calls is given here.
# What was measured:
# Oryctolagus cuniculus [1] = assay: Toxicity in New Zealand White rabbit ischemia/reperfusion model assessed as heart rate at total dose of 3.8 umol/kg administered bolus at 40th mins and 1st min before sustained ischemia measured at 20 mins ischemia period of initial ischemic insult; format: organism-based; conditions: in vivo, iv
# Oryctolagus cuniculus [2] = assay: Toxicity in New Zealand White rabbit ischemia/reperfusion model assessed as blood pressure at total dose of 3.8 umol/kg administered bolus at 40th mins and 1st min before sustained ischemia measured at 20 mins ischemia period of initial ischemic insult; format: organism-based; conditions: in vivo, iv
# Oryctolagus cuniculus [3] = assay: Toxicity in New Zealand White rabbit ischemia/reperfusion model assessed as heart rate at total dose of 3.8 umol/kg administered bolus at 20th mins of ischemia and 1st min of reperfusion measured at 180 mins reperfusion is period of reperfusion; format: organism-based; conditions: in vivo, iv, 3 h
# Oryctolagus cuniculus [4] = assay: Toxicity in New Zealand White rabbit ischemia/reperfusion model assessed as blood pressure at total dose of 3.8 umol/kg administered bolus at 20th mins of ischemia and 1st min of reperfusion measured at 180 mins reperfusion is period of reperfusion; format: organism-based; conditions: in vivo, iv, 3 h
# Oryctolagus cuniculus [5] = assay: Cardioprotective activity in New Zealand White rabbit ischemia/reperfusion model assessed as reduction of infarct size at total dose of 3.8 umol/kg administered bolus at 40th mins and 1st min before sustained ischemia; format: functional; set-up: scale not given: the % may be the effect or the level left
# In short: (§1)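 Male rabbits (n = 6–8/group), anesthetized with thiopentone 30 mg/kg via ear vein, intubated and ventilated. Subjected to 30 min regional myocardial ischemia and 3 h reperfusion. Given as two boluses of 1.9 µmol/kg (3.8 µmol/kg total). Heart slices stained with 1% TTC (phosphate buffer pH 7.4, 20 min, 37 °C), then fixed in formaldehyde. Risk zone delineated under UV at 366 nm; infarct expressed relative to risk area.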
# Oryctolagus cuniculus [6] = assay: Cardioprotective activity in New Zealand White rabbit ischemia/reperfusion model assessed as reduction of infarct size at total dose of 3.8 umol/kg administered bolus at 20th mins and 1st min of reperfusion; format: functional; set-up: scale not given: the % may be the effect or the level left; in short: as §1
# Oryctolagus cuniculus [7] = assay: Cardioprotective activity in New Zealand White rabbit ischemia/reperfusion model assessed as increase of eNOS phosphorylated level at total dose of 3.8 umol/kg administered bolus at 40th mins and 1st min before sustained ischemia by Western blot analysis; format: functional, organism-based
# Oryctolagus cuniculus [8] = assay: Cardioprotective activity in New Zealand White rabbit ischemia/reperfusion model assessed as increase of phosphorylated Akt level at total dose of 3.8 umol/kg administered bolus at 40th mins and 1st min before sustained ischemia by Western blot analysis; format: functional, organism-based
# Oryctolagus cuniculus [9] = assay: Toxicity in New Zealand White rabbit ischemia/reperfusion model assessed as mortality at total dose of 3.8 umol/kg administered bolus measured at 10th and 15th mins of reperfusion; format: organism-based; conditions: in vivo
# In short: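 Male rabbits, randomized (n = 6–8 per group), anesthetized with sodium thiopentone 30 mg/kg into an ear vein, intubated and mechanically ventilated. Regional myocardial ischemia for 30 min, then 3 h reperfusion. Compound given as bolus at the 20th min of ischemia and the 1st min of reperfusion, total dose 3.8 µmol/kg. Animal survival was followed through reperfusion.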
# Oryctolagus cuniculus [10] = assay: Cardioprotective activity in New Zealand White rabbit ischemia/reperfusion model assessed as reduction of infarct to risk area ratio at total dose of 3.8 umol/kg administered bolus; format: functional; set-up: scale not given: the % may be the effect or the level left; in short: as §1
Compound,Activity (Oryctolagus cuniculus [1]),Activity (Oryctolagus cuniculus [2]),Activity (Oryctolagus cuniculus [3]),Activity (Oryctolagus cuniculus [4]),Activity (Oryctolagus cuniculus [5]),Activity (Oryctolagus cuniculus [6]),Activity (Oryctolagus cuniculus [7]),Activity (Oryctolagus cuniculus [8]),Activity (Oryctolagus cuniculus [9]),Activity (Oryctolagus cuniculus [10])
O=[N+]([O-])OC[C@H]1O[C@@H](n2cnc3c(N4CCCCC4)ncnc32)[C@H](O)[C@@H]1O,279 bpm,113 mmHg,271 bpm,110 mmHg,17.9%,22.7%,,,,
O=C(CO[N+](=O)[O-])N1CCN(c2ncnc3[nH]cnc23)CC1,278 bpm,114 mmHg,274 bpm,109 mmHg,37.3%,26.2%,,,,
O=[N+]([O-])OCCCCCCn1cnc2c(N3CCCCC3)ncnc21,276 bpm,112 mmHg,270 bpm,104 mmHg,19.8%,36.8%,Active,Active,,
O=C(NCCO[N+](=O)[O-])c1nc2c(N3CCCCC3)ncnc2[nH]1,274 bpm,112 mmHg,269 bpm,103 mmHg,34.4%,,,,Toxic,
O=C(CNc1ncnc2[nH]cnc12)NCCO[N+](=O)[O-],282 bpm,110 mmHg,273 bpm,104 mmHg,34.8%,,,,Toxic,
O=C(CCCCC1CCSS1)N1CCN(c2ncnc3[nH]cnc23)CC1 (stereo not given),279 bpm,106 mmHg,271 bpm,101 mmHg,,28.6%,,,,
O=C(CCCCCO[N+](=O)[O-])N1CCN(c2ncnc3[nH]cnc23)CC1,278 bpm,117 mmHg,269 bpm,112 mmHg,24.9%,13.4%,,,,12.3%
Nc1ncnc2c1ncn2[C@@H]1O[C@H](CO[N+](=O)[O-])[C@@H](O)[C@H]1O,284 bpm,102 mmHg,275 bpm,98 mmHg,,40.2%,,,,
O=C(Cn1cnc2c(N3CCCCC3)ncnc21)NCCO[N+](=O)[O-],280 bpm,115 mmHg,276 bpm,102 mmHg,28.4%,,,,Toxic,
